In ChEMBL document CHEMBL4402602, “Discovery of (2R)-N-[3-[2-[(3-Methoxy-1-methyl-pyrazol-4-yl)amino]pyrimidin-4-yl]-1H-indol-7-yl]-2-(4-methylpiperazin-1-yl)propenamide (AZD4205) as a Potent and Selective Janus Kinase 1 Inhibitor” (J Med Chem, 2020):
Values after ≈ are worked out from the molar mass of the structure shown. Active and inactive are the calls of the source. The rule behind the calls is not given here.

Assays:
[1] = species on record: Mus musculus; conditions: 50 mg/kg
[2] = Intrinsic clearance in dog hepatocytes assessed per 10^-6 cells; format: ADME, cell-based, Canis lupus familiaris, Hepatocyte
Method in brief: (§1)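 Intrinsic clearance measured in fresh hepatocytes from rat, dog and human. Expressed as µL/min per 10⁶ cells.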

[3] = Toxicity in NCr nude mouse xenografted with human NCI-H1975 cells harboring EGFR T790M mutant assessed as effect on body weight at 50 mg/kg, po bid administered for 18 days post 10 days of implantation; format: organism-based; conditions: in vivo
Method in brief: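 Female NCr nude mice implanted subcutaneously with NCI-H1975 cells. Ten days after implantation, mice were randomized into groups of 6 to 8 (average tumor volume 189 mm³, range 152 to 250 mm³). They were dosed orally, as single agent or combination, at 50 mpk BID for 18 days. Vehicle was 20% captisol, with vehicle-treated controls.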

[4] = species on record: Homo sapiens; assay: Selectivity index, ratio of IC50 for inhibition of recombinant human N-terminal GST-tagged JAK2 (831 to 1132 residues) expressed in insect cells using 5FAM-labeled GEEPLYWSFPAKKK-NH2 peptide as substrate after 10 mins in presence of 5 mM ATP by caliper mobility shift assay to IC50 for inhibition of …
[5] = AUC in Beagle dog at 10 mg/kg, iv; format: ADME, organism-based, Canis lupus familiaris; conditions: in vivo
Method in brief: (§2)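 Male beagle dogs. Oral dose 20 mg/kg in 0.1% HPMC, pH 2. Intravenous dose 10 mg/kg in 20% TEG/D5W. AUC, observed clearance, Vdss, half-life and oral bioavailability derived from plasma exposure.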

[6] = species on record: Mus musculus; conditions: 50 mg/kg; remark: listed apart in the source
[7] = Intrinsic clearance in rat hepatocytes assessed per 10^-6 cells; format: ADME, cell-based, Hepatocyte
Method in brief: as §1

[8] = system: Mus musculus; assay: In vivo inhibition of JAK1 in human NCI-H1975 cells harboring EGFR T790M mutant xenografted in NCr nude mouse assessed as reduction of STAT3 phosphorylation at Y705 residue at 50 mg/kg measured after 8 hrs relative to control; format: functional; conditions: NCI-H1975, 8 h
[9] = biological target: T1, Tyrosine-protein kinase JAK1 (Homo sapiens, UniProt P23458); assay: Inhibition of JAK1 in human NCI-H1975 cells assessed as decrease in STAT3 phosphorylation measured after 1 hr by ELISA; format: cell-based
Method in brief: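 Cellular mode-of-action assay in NCI-H1975 cells measuring inhibition of STAT3 phosphorylation. IC50 values are geometric means of at least two independent experiments.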

[10] = biological target: Tyrosine-protein kinase JAK2 (Homo sapiens, UniProt O60674); assay: Inhibition of recombinant human N-terminal GST-tagged JAK2 (831 to 1132 residues) expressed in insect cells using 5FAM-labeled GEEPLYWSFPAKKK-NH2 peptide as substrate after 10 mins in presence of 5 mM ATP by caliper mobility shift assay
[11] = Volume of distribution at steady state in Han Wistar rat at 5 mg/kg, iv; format: ADME, organism-based; conditions: in vivo, read-out: Vdss
Method in brief: (§3)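 Male Han Wistar rats. Oral dose 10 mg/kg in 0.1% HPMC. Intravenous dose 5 mg/kg in 40% DMA/40% PEG/20% saline. AUC, observed clearance, Vdss, half-life and oral bioavailability derived from plasma exposure.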

[12] = AUC in Han Wistar rat at 10 mg/kg, po; format: ADME, organism-based; conditions: in vivo
Method in brief: as §3

[13] = biological target: Cytochrome P450 (isoform not stated) (Homo sapiens, UniProt P04798+P05177+P05181+P08684+P10632+P10635+P11509+P11712+P13584+P20813+P20815+P20853+P24462+P24903+P33260+P33261+P51589+P78329+P98187+Q02928+Q08477+Q16678+Q16696+Q5TCH4+Q6VVX0+Q7Z449+Q8TAV3+Q96SQ9+Q9HB55); assay: Inhibition of human Cytochrome P450; format: ADME, protein assay
Method in brief: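 Inhibition tested against […] at up to 30 µM. IC50 reported.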

[14] = Intrinsic clearance in human hepatocytes assessed per 10^-6 cells; format: ADME, cell-based, Hepatocyte
Method in brief: as §1

[15] = Octanol-buffer partition coefficient, log D of the compound at pH 7.4 by shake flask method; format: physicochemical
[16] = Clearance in Han Wistar rat at 5 mg/kg, iv; format: ADME, organism-based; conditions: in vivo
Method in brief: as §3

[17] = Solubility of compound at pH 6.5; format: physicochemical; conditions: buffer
[18] = Half life in Han Wistar rat at 5 mg/kg, iv; format: ADME, organism-based; conditions: in vivo
Method in brief: as §3

[19] = system: NCI-H1975; assay: Antitumor activity against human NCI-H1975 cells harboring EGFR T790M mutant xenografted in NCr nude mouse assessed as tumor growth inhibition at 50 mg/kg, po bid administered for 18 days post 10 days of implantation; format: functional, organism-based
Method in brief: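 NCI-H1975 cells implanted subcutaneously in female NCr nude mice. Ten days later, mice with tumours averaging 189 mm³ (range 152–250) were randomized into groups of 6–8.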

[20] = Half life in Beagle dog at 20 mg/kg, po; format: ADME, organism-based, Canis lupus familiaris; conditions: in vivo
Method in brief: as §2

[21] = Bioavailability in Han Wistar rat at 10 mg/kg, po; conditions: in vivo
[22] = Apparent permeability across apical to basolateral membrane in human Caco2 cells; format: ADME, cell-based; conditions: Caco-2
Method in brief: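 Caco-2 monolayer permeability measured in both directions, apical to basolateral and basolateral to apical. Papp reported for the A-to-B direction.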

[23] = Bioavailability in Beagle dog at 20 mg/kg, po; conditions: in vivo
[24] = Volume of distribution at steady state in Beagle dog at 10 mg/kg, iv; format: ADME, organism-based, Canis lupus familiaris; conditions: in vivo
Method in brief: as §2

[25] = Half life in Beagle dog at 10 mg/kg, iv; format: ADME, organism-based, Canis lupus familiaris; conditions: in vivo
Method in brief: as §2

[26] = biological target: Non-receptor tyrosine-protein kinase TYK2 (Homo sapiens, UniProt P29597); assay: Inhibition of TYK2 (unknown origin)
Method in brief: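 JAK family biochemical kinase assay run at 5 mM ATP. IC50 values are geometric means of at least two independent experiments, SEM within 0.2 log units.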

[27] = biological target: T1, Tyrosine-protein kinase JAK1; assay: Inhibition of recombinant human N-terminal GST-tagged JAK1 (866 to 1154 residues) expressed in insect cells using FITC-labeled C6-KKHTDDGYMPMSPGVA-NH peptide as substrate after 10 mins in presence of 5 mM ATP by caliper mobility shift assay
[28] = biological target: Vascular endothelial growth factor receptor 3 (Homo sapiens) (UniProt P35916); assay: Inhibition of recombinant human N-terminal GST-tagged FLT4 (800 to end residues) expressed in baculovirus infected Sf21 cells at 1 uM relative to control
Method in brief: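 Single-point screen at 1 µM across a panel of 293 kinases. Percent inhibition recorded for each kinase.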

[29] = biological target: Voltage-gated inwardly rectifying potassium channel KCNH2 (Homo sapiens, UniProt Q12809); assay: Inhibition of human ERG
[30] = Toxicity in NCr nude mouse xenografted with human NCI-H1975 cells harboring EGFR T790M mutant assessed as effect on body weight at 50 mg/kg, po bid administered for 18 days post 10 days of implantation in combination with osimertinib at 2.5 mg/kg, po qd; format: organism-based; conditions: in vivo
[31] = system: NCI-H1975; conditions: Homo sapiens, 50 mg/kg
[32] = Solubility of compound in phosphate buffer at pH 7.4 and 37 degree C; format: physicochemical
[33] = Half life in Han Wistar rat at 10 mg/kg, po; format: ADME, organism-based; conditions: in vivo
Method in brief: as §3

[34] = Efflux ratio of apparent permeability across basolateral to apical membrane over apical to basolateral membrane in human Caco2 cells; format: ADME, cell-based; conditions: Caco-2
Method in brief: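 Caco-2 monolayer permeability measured in both directions, apical to basolateral and basolateral to apical. Efflux ratio is the B to A Papp divided by the A to B Papp.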

[35] = AUC in Beagle dog at 20 mg/kg, po; format: ADME, organism-based, Canis lupus familiaris; conditions: in vivo
Method in brief: as §2

[36] = AUC in Han Wistar rat at 5 mg/kg, iv; format: ADME, organism-based; conditions: in vivo
Method in brief: as §3

T1 sequence (P23458 whole entry): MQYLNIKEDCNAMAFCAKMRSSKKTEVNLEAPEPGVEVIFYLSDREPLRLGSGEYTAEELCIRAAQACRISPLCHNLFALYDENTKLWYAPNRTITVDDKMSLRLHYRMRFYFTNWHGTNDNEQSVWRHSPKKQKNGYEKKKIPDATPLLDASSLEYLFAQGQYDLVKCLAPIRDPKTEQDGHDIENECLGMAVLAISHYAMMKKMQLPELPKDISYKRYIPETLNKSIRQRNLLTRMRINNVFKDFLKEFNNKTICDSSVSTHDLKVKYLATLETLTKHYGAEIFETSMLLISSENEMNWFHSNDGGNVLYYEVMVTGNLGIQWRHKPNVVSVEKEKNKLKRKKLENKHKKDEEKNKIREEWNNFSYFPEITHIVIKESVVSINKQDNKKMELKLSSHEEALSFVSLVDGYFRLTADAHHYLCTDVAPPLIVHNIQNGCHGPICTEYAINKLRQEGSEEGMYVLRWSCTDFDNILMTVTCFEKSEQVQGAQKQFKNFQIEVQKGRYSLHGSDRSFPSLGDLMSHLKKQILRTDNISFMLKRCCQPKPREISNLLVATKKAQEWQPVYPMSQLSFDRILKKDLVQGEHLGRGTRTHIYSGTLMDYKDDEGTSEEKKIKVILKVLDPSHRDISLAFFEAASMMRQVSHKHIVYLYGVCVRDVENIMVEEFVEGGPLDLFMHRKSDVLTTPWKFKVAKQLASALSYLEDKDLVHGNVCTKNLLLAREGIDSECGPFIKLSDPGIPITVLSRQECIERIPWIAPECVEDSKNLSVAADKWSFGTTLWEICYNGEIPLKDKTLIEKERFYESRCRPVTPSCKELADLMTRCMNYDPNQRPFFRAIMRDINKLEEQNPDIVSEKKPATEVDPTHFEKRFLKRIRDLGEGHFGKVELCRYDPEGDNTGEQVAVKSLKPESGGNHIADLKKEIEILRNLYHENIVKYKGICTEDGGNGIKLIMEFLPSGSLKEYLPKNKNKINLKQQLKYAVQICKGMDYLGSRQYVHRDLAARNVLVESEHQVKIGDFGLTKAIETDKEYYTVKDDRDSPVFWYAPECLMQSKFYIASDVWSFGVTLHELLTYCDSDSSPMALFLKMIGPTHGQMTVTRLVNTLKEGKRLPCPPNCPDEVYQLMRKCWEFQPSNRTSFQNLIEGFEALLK
Tyrosine-protein kinase JAK2, sequence (O60674 whole entry, the tested form may be a part): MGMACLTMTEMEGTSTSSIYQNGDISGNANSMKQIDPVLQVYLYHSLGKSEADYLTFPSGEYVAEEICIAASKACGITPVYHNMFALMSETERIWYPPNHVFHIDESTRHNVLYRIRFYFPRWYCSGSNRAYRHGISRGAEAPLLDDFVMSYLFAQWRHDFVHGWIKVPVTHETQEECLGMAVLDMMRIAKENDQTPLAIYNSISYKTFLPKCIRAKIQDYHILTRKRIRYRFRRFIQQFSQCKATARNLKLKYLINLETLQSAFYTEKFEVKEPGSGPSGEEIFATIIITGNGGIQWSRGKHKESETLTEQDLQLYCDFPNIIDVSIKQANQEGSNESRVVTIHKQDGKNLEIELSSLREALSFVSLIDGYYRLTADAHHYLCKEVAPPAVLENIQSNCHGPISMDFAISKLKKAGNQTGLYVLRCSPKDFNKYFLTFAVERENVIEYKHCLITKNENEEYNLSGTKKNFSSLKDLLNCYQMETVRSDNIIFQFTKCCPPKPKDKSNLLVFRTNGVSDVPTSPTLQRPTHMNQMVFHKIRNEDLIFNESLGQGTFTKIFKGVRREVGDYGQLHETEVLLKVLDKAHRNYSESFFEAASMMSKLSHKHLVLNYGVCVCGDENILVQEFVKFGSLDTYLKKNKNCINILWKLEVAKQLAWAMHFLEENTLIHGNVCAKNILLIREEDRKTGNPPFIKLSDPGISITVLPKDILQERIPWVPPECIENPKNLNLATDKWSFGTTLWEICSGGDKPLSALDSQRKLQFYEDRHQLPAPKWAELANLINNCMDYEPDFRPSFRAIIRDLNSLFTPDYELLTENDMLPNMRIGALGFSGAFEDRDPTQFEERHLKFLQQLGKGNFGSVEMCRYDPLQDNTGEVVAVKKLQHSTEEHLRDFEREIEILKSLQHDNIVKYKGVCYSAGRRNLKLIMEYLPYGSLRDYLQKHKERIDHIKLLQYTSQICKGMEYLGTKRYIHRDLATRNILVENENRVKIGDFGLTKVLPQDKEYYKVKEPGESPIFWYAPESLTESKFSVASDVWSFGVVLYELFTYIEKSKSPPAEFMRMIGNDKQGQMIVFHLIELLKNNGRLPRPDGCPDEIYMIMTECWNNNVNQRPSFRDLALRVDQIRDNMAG
Non-receptor tyrosine-protein kinase TYK2, sequence (P29597 whole entry): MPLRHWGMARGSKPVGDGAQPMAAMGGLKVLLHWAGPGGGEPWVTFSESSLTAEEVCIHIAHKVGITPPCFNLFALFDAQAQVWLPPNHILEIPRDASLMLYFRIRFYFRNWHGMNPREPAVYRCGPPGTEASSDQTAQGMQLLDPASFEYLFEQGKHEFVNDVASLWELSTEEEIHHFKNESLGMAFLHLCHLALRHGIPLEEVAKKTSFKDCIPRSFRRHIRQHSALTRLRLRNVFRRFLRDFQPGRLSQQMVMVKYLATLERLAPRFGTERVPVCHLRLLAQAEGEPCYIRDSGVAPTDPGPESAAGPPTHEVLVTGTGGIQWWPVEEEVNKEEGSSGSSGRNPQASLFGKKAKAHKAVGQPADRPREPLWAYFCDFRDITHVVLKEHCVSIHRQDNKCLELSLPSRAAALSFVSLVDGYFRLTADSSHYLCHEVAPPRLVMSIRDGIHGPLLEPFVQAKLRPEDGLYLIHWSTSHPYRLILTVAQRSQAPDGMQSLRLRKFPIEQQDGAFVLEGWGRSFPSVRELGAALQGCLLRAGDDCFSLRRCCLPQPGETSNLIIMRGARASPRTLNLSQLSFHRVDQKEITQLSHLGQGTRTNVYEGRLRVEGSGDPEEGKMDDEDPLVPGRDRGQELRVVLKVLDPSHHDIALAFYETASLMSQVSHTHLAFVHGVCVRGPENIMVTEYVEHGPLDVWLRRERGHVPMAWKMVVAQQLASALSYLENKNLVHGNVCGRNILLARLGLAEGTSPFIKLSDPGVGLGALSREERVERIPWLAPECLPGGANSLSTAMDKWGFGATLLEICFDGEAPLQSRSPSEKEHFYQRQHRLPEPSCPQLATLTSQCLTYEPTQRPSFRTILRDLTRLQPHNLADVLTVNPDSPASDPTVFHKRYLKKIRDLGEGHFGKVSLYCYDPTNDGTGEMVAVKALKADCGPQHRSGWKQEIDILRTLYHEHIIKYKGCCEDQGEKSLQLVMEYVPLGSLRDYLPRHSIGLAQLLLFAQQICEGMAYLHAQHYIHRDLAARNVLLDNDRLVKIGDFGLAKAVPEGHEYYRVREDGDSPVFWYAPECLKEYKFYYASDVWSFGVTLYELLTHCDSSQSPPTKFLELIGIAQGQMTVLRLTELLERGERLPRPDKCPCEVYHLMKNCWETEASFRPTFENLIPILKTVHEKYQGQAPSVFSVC
Vascular endothelial growth factor receptor 3 (Homo sapiens), sequence (P35916 whole entry): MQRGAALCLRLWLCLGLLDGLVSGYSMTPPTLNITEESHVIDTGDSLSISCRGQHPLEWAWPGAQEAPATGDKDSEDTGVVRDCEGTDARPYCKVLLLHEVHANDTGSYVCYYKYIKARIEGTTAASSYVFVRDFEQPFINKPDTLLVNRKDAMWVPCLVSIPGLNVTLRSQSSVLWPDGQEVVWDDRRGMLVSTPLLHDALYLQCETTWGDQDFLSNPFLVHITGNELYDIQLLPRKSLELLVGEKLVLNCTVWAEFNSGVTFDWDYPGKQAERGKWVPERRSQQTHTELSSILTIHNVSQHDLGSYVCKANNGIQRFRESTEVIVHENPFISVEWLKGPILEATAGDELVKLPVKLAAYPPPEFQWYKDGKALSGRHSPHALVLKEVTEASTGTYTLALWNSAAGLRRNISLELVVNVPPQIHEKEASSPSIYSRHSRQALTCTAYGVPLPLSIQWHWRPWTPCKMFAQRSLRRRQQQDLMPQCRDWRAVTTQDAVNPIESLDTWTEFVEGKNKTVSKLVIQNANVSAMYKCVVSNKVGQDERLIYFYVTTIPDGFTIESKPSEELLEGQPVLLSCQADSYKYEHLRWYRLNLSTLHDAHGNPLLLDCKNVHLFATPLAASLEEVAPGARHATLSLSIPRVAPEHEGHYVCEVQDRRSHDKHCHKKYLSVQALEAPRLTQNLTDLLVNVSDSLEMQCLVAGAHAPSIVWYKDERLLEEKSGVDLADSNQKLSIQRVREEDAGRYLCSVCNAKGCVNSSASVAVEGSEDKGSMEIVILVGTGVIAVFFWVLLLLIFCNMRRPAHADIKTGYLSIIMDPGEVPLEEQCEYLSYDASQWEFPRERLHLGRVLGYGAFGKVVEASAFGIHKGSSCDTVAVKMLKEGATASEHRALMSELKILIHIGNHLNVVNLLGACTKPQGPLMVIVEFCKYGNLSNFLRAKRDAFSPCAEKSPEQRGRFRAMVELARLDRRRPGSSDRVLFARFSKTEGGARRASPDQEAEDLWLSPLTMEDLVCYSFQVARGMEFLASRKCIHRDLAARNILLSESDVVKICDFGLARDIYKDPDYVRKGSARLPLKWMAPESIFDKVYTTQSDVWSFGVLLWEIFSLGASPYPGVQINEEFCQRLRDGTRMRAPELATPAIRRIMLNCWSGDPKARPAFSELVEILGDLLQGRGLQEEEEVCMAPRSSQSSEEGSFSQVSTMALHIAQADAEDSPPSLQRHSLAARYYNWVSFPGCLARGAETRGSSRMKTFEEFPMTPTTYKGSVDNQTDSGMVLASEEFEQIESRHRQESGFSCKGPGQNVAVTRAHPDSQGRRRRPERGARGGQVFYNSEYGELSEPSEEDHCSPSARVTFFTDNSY

COc1nn(C)cc1Nc1nccc(-c2c[nH]c3c(NC(=O)[C@@H](C)N4CCN(C)CC4)cccc23)n1 [GOLIDOCITINIB]
inhibition [1]: Active | CLH [2]: 2 µL/min | Activity [3]: Non-Toxic | Ratio IC50 [4]: > 214 | AUC [5]: 3.1 µM·h | inhibition [6]: Active | CLH [7]: < 1.9 µL/min | inhibition in vivo at 50 mg/kg [8]: 80% | IC50 [9]: 130 nM | IC50 [10]: > 15000 nM | Vd [11]: 8.7 L/kg | AUC [12]: 1.7 µM·h | IC50 [13]: > 30000 nM | CLH [14]: < 1 µL/min | logD [15]: 1.7 | clearance [16]: 20 mL/min/kg | solubility [17]: > 1000 µM | half-life [18]: 6 h | TGI [19]: inactive | half-life [20]: 9 h | F [21]: 100% | Papp A→B [22]: 7.51 ×10⁻⁶ cm/s | bioavailability [23]: 71% | Vd [24]: 6.3 L/kg | half-life [25]: 9 h | IC50 [26]: 2800 nM | IC50 [27]: 70 nM | inhibition [28]: > 75% | IC50 [29]: > 100000 nM | Activity [30]: Non-Toxic | TGI [31]: Active | solubility [32]: 605 µM (≈ 296 µg/mL) | half-life [33]: 7 h | efflux ratio [34]: 2.6 | AUC [35]: 5.3 µM·h | AUC [36]: 1.2 µM·h
